Reference: ChEMBL document CHEMBL1671867, “Novel polymyxin derivatives carrying only three positive charges are effective antibacterial agents” (Antimicrob Agents Chemother, 2008)
Converted amounts (≈) assume the structure as drawn. Bridge positions count the residues as written; N and C are the ends. Square brackets hold non-standard residues; d marks the D form. Peptide text beside a SMILES is read from it. * marks the point of attachment. Octanoyl = CCCCCCCC(=O)*; Dab = NCC[C@H](N)C(=O)O; Abu = CC[C@H](N)C(=O)O

Legend:
[1] = test system: Escherichia coli; test: Antibacterial activity against Escherichia coli IH3080 assessed as growth inhibition at 10 ug after 18 hrs by […]; assay type: functional
[2] = test system: Escherichia coli; test: Antibacterial activity against Escherichia coli IH3080 assessed as growth inhibition at 10 ug after 18 hrs by […] in presence of 1 ug/ml rifampin; assay type: functional
[3] = test system: Enterobacter cloacae; test: Antibacterial activity against Enterobacter cloacae ATCC 23355 by CLSI M7-A7 agar dilution method; assay type: functional
[4] = test system: Klebsiella oxytoca; test: Antibacterial activity against Klebsiella oxytoca CCUG51683 by CLSI M7-A7 agar dilution method; assay type: functional
Summary of the method: (§1)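 Agar dilution on Mueller-Hinton agar with test substance at 0.25 to 32 μg/ml in twofold steps. Spots of about 10^4 CFU applied with a multipoint inoculator.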

[5] = test system: Citrobacter freundii; test: Antibacterial activity against Citrobacter freundii ATCC 8090 by CLSI M7-A7 agar dilution method; assay type: functional
[6] = test system: Escherichia coli; test: Antibacterial activity against Escherichia coli ATCC […] by CLSI M7-A7 agar dilution method; assay type: functional
[7] = test system: Staphylococcus aureus; test: Antibacterial activity against Staphylococcus aureus ATCC 25923 by CLSI M7-A7 agar dilution method; assay type: functional; summary of the method: as §1
[8] = test system: Enterobacter cloacae; test: Antibacterial activity against Enterobacter cloacae by CLSI M7-A7 agar dilution method; assay type: functional
[9] = test system: Candida albicans; test: Antibacterial activity against Candida albicans ATCC 28366 by CLSI M7-A7 agar dilution method; assay type: functional
[10] = test system: Acinetobacter baumannii; test: Antibacterial activity against Acinetobacter baumannii by CLSI M7-A7 agar dilution method; assay type: functional
[11] = test system: Enterobacter cloacae; test: Antibacterial activity against Enterobacter cloacae CCUG52947 by CLSI M7-A7 agar dilution method; assay type: functional
[12] = test system: Escherichia coli; test: Antibacterial activity against Escherichia coli SC 9252 by CLSI M7-A7 agar dilution method; assay type: functional
[13] = test system: Escherichia coli; test: Antibacterial activity against Escherichia coli IH3080 by CLSI M7-A7 agar dilution method; assay type: functional
[14] = test system: Escherichia coli; test: Antibacterial activity against Escherichia coli by CLSI M7-A7 agar dilution method; assay type: functional; summary of the method: as §1
[15] = test system: Klebsiella pneumoniae; test: Antibacterial activity against Klebsiella pneumoniae by CLSI M7-A7 agar dilution method; assay type: functional; summary of the method: as §1
[16] = test system: Klebsiella pneumoniae; test: Antibacterial activity against Klebsiella pneumoniae CCUG45421 by CLSI M7-A7 agar dilution method; assay type: functional; summary of the method: as §1
[17] = test system: Escherichia coli; test: Antibacterial activity against Escherichia coli SC 9253 by CLSI M7-A7 agar dilution method; assay type: functional; summary of the method: as §1
[18] = test system: Serratia marcescens; test: Antibacterial activity against Serratia marcescens ATCC 8100 by CLSI M7-A7 agar dilution method; assay type: functional; summary of the method: as §1
[19] = test system: Acinetobacter baumannii; test: Antibacterial activity against Acinetobacter baumannii ATCC 19606 by CLSI M7-A7 agar dilution method; assay type: functional
[20] = test system: Klebsiella oxytoca; test: Antibacterial activity against Klebsiella oxytoca ATCC 13182 by CLSI M7-A7 agar dilution method; assay type: functional; summary of the method: as §1
[21] = test system: Pseudomonas aeruginosa; test: Antibacterial activity against Pseudomonas aeruginosa ATCC 27853 by CLSI M7-A7 agar dilution method; assay type: functional; summary of the method: as §1
[22] = Inhibition of [3H]gentamicin binding to brush border membrane of renal cortex
Summary of the method: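 Brush border membrane vesicles prepared from male albino rat renal cortex by Mg2+-EGTA precipitation. Incubated with 20 μM [3H]gentamicin in 10 mM HEPES pH 7.5 with 300 mM mannitol, with or without compound, 60 min at 4°C. Then filtered, washed, and bound radioactivity counted by scintillation. IC50 fitted with the Hill equation.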

In the case of `CCCCCCCC(=O)N[C@@H](CCN)C(=O)N[C@H](C(=O)N[C@@H](CCN)C(=O)N[C@H]1CCNC(=O)[C@H]([C@@H](C)O)NC(=O)[C@H](CC)NC(=O)[C@H](CCN)NC(=O)[C@H](CC(C)C)NC(=O)[C@@H](Cc2ccccc2)NC(=O)[C@H](CC)NC1=O)[C@@H](C)O` (Octanoyl-[Dab]T[Dab][Dab][Abu][dF]L[Dab][Abu]T; lactam 4-C), the “inhibition zone (IZ)” value [1] is reported as 0 mm2 and the “inhibition zone (IZ)” value [2] is reported as 10 mm2.

For `CCCCCCCC(=O)N[C@H](C(=O)N[C@H](C)C(=O)N[C@H]1CCNC(=O)[C@H]([C@@H](C)O)NC(=O)[C@H](CCN)NC(=O)[C@H](CCN)NC(=O)[C@H]([C@@H](C)O)NC(=O)[C@H](Cc2ccccc2)NC(=O)[C@H](CCN)NC1=O)[C@@H](C)O`, the “inhibition zone (IZ)” value [1] was 60 mm2 and the “inhibition zone (IZ)” value [2] was 230 mm2.

Work on `CCCCCCCC(=O)N[C@H](C(=O)N[C@@H](CC)C(=O)N[C@H]1CCNC(=O)[C@H]([C@@H](C)O)NC(=O)[C@H](CCN)NC(=O)[C@H](CCN)NC(=O)[C@H](CC(C)C)NC(=O)[C@@H](Cc2ccccc2)NC(=O)[C@H](CCN)NC1=O)[C@@H](C)O` (Octanoyl-T[Abu][Dab][Dab][dF]L[Dab][Dab]T; lactam 3-C) yielded an MIC [3] of 32 µg/mL (≈ 29.8 µM), an MIC [4] of 32 µg/mL (≈ 29.8 µM) and an MIC [5] of 16 µg/mL (≈ 14.9 µM). The MIC [6] was over 32 µg/mL, the MIC [7] was over 32 µg/mL and the MIC [8] was over 32 µg/mL. It also gave an MIC [9] of over 32 µg/mL, an MIC [10] of over 32 µg/mL and an MIC [11] of over 32 µg/mL. For the same compound, the MIC [12] was over 32 µg/mL, the MIC [13] was over 32 µg/mL and the MIC [14] was over 16 µg/mL. The “inhibition zone (IZ)” value [1] was 32 mm2, the MIC [15] was over 32 µg/mL and the “inhibition zone (IZ)” value [2] was 194 mm2. For the same compound, the MIC [16] was over 32 µg/mL, the MIC [17] was over 32 µg/mL and the MIC [18] was over 32 µg/mL. The MIC [19] was over 32 µg/mL, the MIC [20] was 32 µg/mL (≈ 29.8 µM) and the MIC [21] was over 32 µg/mL.

In the case of `CC(C)C[C@@H]1NC(=O)[C@@H](Cc2ccccc2)NC(=O)[C@H](CCN)NC(=O)[C@@H](NC(=O)[C@H](CCN)NC(=O)[C@@H](N)[C@@H](C)O)CCNC(=O)[C@H]([C@@H](C)O)NC(=O)[C@H](CCN)NC(=O)[C@H](CCN)NC1=O` [POLYMYXIN B NONAPEPTIDE] (H-T[Dab][Dab][Dab][dF]L[Dab][Dab]T; lactam 3-C), the “inhibition zone (IZ)” value [1] is reported as “<=5 mm2” and the “inhibition zone (IZ)” value [2] is reported as 143 mm2.

In the case of `CCCCCCCC(=O)N[C@H](C(=O)N[C@@H](CCN)C(=O)N[C@H]1CCNC(=O)[C@H]([C@@H](C)O)NC(=O)[C@H](CCN)NC(=O)[C@H](CC)NC(=O)[C@H](CC(C)C)NC(=O)[C@@H](Cc2ccccc2)NC(=O)[C@H](CCN)NC1=O)[C@@H](C)O` (Octanoyl-T[Dab][Dab][Dab][dF]L[Abu][Dab]T; lactam 3-C), the “inhibition zone (IZ)” value [1] is reported as 60 mm2 and the “inhibition zone (IZ)” value [2] is reported as 250 mm2.

In the case of POLYMYXIN B [listing 1 of 2 here], the IC50 [22] is reported as 39.3 µM.

In the case of `CCCCCCCC(=O)N[C@H](C(=O)N[C@@H](CC)C(=O)N[C@H]1CCNC(=O)[C@H](CC(C)C)NC(=O)[C@H](CCN)NC(=O)[C@H](CCN)NC(=O)[C@H](CC(C)C)NC(=O)[C@@H](Cc2ccccc2)NC(=O)[C@H](CCN)NC1=O)[C@@H](C)O` (Octanoyl-T[Abu][Dab][Dab][dF]L[Dab][Dab]L; lactam 3-C), the “inhibition zone (IZ)” value [1] is reported as 50 mm2 and the “inhibition zone (IZ)” value [2] is reported as 180 mm2.

For `CCCCCCCC(=O)N[C@H](C(=O)N[C@@H](CO)C(=O)N[C@H]1CCNC(=O)[C@H]([C@@H](C)O)NC(=O)[C@H](CCN)NC(=O)[C@H](CCN)NC(=O)[C@H](CC(C)C)NC(=O)[C@H](Cc2ccccc2)NC(=O)[C@H](CCN)NC1=O)[C@@H](C)O`, the “inhibition zone (IZ)” value [1] was 80 mm2 and the “inhibition zone (IZ)” value [2] was 230 mm2.

POLYMYXIN B [listing 2 of 2 here] gave an MIC [3] of 0.5 µg/mL, an MIC [4] of 0.5 µg/mL and an MIC [5] of 1 µg/mL. The MIC [6] was 1 µg/mL, the MIC [7] was over 32 µg/mL and the MIC [8] was 0.5 µg/mL. The MIC [9] was over 32 µg/mL, the MIC [10] was 0.5 µg/mL and the MIC [11] was 1 µg/mL. It also gave an MIC [12] of over 32 µg/mL, an MIC [13] of 0.5 µg/mL and an MIC [14] of 0.25 µg/mL. It also gave an inhibition zone (IZ) [1] of 120 mm2, an MIC [15] of 0.5 µg/mL and an inhibition zone (IZ) [2] of 125 mm2. It also gave an MIC [16] of 1 µg/mL, an MIC [17] of over 32 µg/mL and an MIC [18] of over 32 µg/mL. For the same compound, the MIC [19] was 1 µg/mL, the MIC [20] was 0.5 µg/mL and the MIC [21] was 1 µg/mL.

For `CCCCCCCC(=O)N[C@H](C(=O)N[C@@H](CCN)C(=O)N[C@H]1CCNC(=O)[C@H]([C@@H](C)O)NC(=O)[C@H](CC)NC(=O)[C@H](CCN)NC(=O)[C@H](CC(C)C)NC(=O)[C@@H](Cc2ccccc2)NC(=O)[C@H](CCN)NC1=O)[C@@H](C)O` (Octanoyl-T[Dab][Dab][Dab][dF]L[Dab][Abu]T; lactam 3-C), the “inhibition zone (IZ)” value [1] was 0 mm2 and the “inhibition zone (IZ)” value [2] was 170 mm2.
